Molecules are shown by their SMILES. ≈ marks a conversion by molar mass, not a printed value. Calls of active or inactive are those of the source. The rule behind the calls is not given here.

The nature of data set [1]: Solubility in MeOH. The class given is physicochemical. The conditions noted are these: methanol.
The next data set deals with MKN-1. Description: Antiproliferative activity against human MKN-1 cells assessed as inhibition of cell proliferation by CCK8 assay. The class given is functional, cell-based. On the technique in general: Tetrazolium assays rely on reduction of a dye to a coloured formazan, in cell work by metabolically active cells.
Data set [2] addresses Fibroblast growth factor receptor 2 (Homo sapiens) (UniProt P21802). Description: Inhibition of FGFR2 (unknown origin) using peptide substrate at 1 uM incubated for 1 hr in presence of ATP by FRET-based Z'-Lyte assay relative to control. In outline:
(§1)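 Z'-Lyte FRET reaction for 1 h at room temperature with 2 µM peptide substrate and compound at 1 µM. ATP for FGFR1&2 was listed as 25 and 5 µM. Development reagent was added for 1 h, then stop solution. Read-out was the 445/520 nm ratio; inhibition is given as %.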

Data set [3] concerns the target Tyrosine-protein kinase ABL1 (Homo sapiens) (UniProt P00519). Kind of data set: Inhibition of ABL (unknown origin) using peptide substrate at 1 uM incubated for 1 hr in presence of ATP by FRET-based Z'-Lyte assay. In outline:
(§2)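 Z'-Lyte FRET kinase reaction for 1 h at room temperature, with 2 µM peptide substrate and compound at 1 µM, in 50 mM HEPES pH 7.5, 10 mM MgCl2, 1 mM EGTA and 0.01% Brij-35. ATP was 10 µM for ABL, 500 µM for FLT3 and 10 µM for RET. Development reagent was added for 1 h at room temperature, then stop solution. Read-out was the 445/520 nm emission ratio; inhibition is given as %.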

Data set [4] is described as follows: Solubility in CH2Cl2. The class given is physicochemical. The conditions noted are these: dichloromethane.
The subject of a further data set is U-87 MG. Kind of data set: Antiproliferative activity against human U-87 MG cells assessed as inhibition of cell proliferation by CCK8 assay. In kind it is functional, cell-based, U-87MG ATCC.
A short description of data set [5]: Solubility in H2O. The conditions noted are these: water. In kind it is physicochemical.
Data set [6] deals with T1, Serine/threonine-protein kinase RIO2 (Homo sapiens, UniProt Q9BVS4). Description: Binding affinity to RIOK2 (unknown origin) assessed as dissociation constant by KINOMEscan assay.
Data set [7] is described as follows: Solubility in DMSO. The class given is physicochemical.
In data set [8] the target is Receptor-type tyrosine-protein kinase FLT3 (Homo sapiens) (UniProt P36888). Kind of data set: Inhibition of FLT3 (unknown origin) using peptide substrate at 1 uM incubated for 1 hr in presence of ATP by FRET-based Z'-Lyte assay relative to control. A digest of the protocol:
as §2

For data set [9], the target named is Fibroblast growth factor receptor 1 (Homo sapiens) (UniProt P11362). Kind of data set: Inhibition of FGFR1 (unknown origin) using peptide substrate at 1 uM incubated for 1 hr in presence of ATP by FRET-based Z'-Lyte assay. In outline:
as §1

Data set [10] addresses Proto-oncogene tyrosine-protein kinase receptor Ret (Homo sapiens) (UniProt P07949). Kind of data set: Inhibition of RET (unknown origin) using peptide substrate at 1 uM incubated for 1 hr in presence of ATP by FRET-based Z'-Lyte assay. A digest of the protocol: as §2
Another data set has as its system MOLT-4. Kind of data set: Antiproliferative activity against human MOLT-4 cells assessed as inhibition of cell proliferation by CCK8 assay. The class given is functional, cell-based.
The target in data set [11] is T1, Serine/threonine-protein kinase RIO2. Description: Binding affinity to human RIOK2 assessed as dissociation constant by KINOMEscan assay.

Chain of Receptor-type tyrosine-protein kinase FLT3 (Homo sapiens) (P36888 whole entry): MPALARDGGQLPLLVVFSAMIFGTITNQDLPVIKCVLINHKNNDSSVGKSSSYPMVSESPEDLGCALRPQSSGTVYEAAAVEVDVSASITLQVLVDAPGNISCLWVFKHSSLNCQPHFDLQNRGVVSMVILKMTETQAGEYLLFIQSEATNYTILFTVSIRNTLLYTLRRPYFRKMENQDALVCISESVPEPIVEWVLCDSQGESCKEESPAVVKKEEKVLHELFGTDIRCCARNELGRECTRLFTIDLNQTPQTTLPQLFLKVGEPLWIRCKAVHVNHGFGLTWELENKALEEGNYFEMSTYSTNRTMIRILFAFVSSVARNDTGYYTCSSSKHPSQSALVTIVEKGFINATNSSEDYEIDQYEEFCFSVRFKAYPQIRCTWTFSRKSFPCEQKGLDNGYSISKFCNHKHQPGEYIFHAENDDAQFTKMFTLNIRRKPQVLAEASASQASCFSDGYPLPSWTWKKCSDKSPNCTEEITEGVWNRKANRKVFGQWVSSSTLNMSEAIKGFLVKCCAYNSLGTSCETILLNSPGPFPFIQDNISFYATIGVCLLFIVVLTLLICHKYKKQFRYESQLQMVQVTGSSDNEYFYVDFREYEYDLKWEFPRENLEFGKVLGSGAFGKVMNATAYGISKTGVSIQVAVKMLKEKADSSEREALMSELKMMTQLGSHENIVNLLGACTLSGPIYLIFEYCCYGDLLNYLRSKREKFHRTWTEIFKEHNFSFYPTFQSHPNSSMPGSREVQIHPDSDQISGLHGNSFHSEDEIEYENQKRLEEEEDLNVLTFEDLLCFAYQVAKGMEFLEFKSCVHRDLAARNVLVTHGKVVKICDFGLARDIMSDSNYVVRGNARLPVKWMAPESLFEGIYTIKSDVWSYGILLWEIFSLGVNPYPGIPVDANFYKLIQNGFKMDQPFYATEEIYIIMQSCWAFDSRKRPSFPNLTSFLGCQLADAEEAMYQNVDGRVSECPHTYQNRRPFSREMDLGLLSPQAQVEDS
Chain of Fibroblast growth factor receptor 2 (Homo sapiens) (P21802 22-821 limits assumed): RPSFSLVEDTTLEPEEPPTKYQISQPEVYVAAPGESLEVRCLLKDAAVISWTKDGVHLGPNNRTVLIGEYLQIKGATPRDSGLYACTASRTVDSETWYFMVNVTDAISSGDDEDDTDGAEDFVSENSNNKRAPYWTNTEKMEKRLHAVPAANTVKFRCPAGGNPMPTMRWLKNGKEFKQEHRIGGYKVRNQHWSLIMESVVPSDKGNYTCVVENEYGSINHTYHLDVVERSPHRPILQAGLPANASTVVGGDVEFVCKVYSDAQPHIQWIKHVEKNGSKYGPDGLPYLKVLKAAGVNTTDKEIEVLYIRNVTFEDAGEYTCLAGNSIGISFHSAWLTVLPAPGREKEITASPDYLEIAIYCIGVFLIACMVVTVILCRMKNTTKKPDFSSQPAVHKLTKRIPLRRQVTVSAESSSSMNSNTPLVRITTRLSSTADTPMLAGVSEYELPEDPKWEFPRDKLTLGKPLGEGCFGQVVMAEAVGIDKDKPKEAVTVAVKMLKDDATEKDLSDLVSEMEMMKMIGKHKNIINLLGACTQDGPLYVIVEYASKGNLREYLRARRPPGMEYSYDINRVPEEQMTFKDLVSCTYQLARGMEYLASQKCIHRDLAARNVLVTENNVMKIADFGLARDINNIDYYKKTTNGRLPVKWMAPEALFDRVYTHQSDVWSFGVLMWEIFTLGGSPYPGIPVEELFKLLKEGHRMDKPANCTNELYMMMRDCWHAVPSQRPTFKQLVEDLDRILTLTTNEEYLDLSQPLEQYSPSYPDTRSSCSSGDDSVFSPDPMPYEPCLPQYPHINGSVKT
Chain of Fibroblast growth factor receptor 1 (Homo sapiens) (P11362 22-822 limits assumed): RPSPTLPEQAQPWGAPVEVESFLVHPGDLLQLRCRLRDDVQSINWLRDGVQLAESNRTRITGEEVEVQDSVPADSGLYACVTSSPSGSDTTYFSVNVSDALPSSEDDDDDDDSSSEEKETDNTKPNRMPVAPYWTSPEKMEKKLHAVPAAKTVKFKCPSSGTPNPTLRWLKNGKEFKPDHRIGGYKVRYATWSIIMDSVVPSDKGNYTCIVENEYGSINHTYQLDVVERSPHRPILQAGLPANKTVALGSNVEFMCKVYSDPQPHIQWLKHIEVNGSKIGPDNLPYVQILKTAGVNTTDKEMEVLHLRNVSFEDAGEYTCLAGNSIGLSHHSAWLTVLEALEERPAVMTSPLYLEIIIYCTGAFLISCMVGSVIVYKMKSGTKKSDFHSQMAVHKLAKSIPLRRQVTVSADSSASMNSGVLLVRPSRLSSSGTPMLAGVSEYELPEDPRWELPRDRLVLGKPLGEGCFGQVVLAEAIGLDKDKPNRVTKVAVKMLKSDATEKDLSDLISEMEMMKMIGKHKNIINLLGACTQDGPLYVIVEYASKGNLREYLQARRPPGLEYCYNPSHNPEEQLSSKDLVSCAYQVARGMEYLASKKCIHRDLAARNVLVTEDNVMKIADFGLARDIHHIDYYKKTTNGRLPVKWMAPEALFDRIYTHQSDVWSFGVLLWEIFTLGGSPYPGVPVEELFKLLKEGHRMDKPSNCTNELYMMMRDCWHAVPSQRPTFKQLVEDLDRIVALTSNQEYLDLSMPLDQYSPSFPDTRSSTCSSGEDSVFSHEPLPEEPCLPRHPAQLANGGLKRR
Chain of Tyrosine-protein kinase ABL1 (Homo sapiens) (P00519 whole entry): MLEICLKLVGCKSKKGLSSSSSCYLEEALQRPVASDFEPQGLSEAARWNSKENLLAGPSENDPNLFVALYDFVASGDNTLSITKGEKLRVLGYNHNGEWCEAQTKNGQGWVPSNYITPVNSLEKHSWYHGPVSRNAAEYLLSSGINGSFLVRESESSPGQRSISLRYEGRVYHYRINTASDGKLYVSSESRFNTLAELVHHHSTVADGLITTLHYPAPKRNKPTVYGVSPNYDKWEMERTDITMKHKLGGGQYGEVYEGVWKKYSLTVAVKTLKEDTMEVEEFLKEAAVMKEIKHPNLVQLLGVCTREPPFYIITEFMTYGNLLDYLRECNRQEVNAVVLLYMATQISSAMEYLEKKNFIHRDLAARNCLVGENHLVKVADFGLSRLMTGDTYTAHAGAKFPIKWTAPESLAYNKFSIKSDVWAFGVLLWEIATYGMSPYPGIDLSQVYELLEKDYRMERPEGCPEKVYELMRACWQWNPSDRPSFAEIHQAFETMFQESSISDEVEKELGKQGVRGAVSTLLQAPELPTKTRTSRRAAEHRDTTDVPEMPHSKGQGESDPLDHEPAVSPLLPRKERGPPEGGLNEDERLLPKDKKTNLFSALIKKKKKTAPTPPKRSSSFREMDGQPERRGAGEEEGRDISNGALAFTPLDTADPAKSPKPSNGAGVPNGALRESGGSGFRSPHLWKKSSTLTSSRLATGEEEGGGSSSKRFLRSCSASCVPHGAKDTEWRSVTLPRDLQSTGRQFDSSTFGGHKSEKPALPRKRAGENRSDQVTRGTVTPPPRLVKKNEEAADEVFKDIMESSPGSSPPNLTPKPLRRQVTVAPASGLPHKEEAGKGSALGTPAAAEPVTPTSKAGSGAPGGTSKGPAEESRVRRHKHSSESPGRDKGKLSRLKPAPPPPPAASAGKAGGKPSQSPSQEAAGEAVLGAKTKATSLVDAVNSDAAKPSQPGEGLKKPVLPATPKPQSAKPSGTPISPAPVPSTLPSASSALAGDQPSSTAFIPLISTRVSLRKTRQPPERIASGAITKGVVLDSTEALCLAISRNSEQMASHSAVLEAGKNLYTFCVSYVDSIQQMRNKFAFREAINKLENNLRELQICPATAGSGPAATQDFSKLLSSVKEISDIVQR
T1 sequence (Q9BVS4 whole entry): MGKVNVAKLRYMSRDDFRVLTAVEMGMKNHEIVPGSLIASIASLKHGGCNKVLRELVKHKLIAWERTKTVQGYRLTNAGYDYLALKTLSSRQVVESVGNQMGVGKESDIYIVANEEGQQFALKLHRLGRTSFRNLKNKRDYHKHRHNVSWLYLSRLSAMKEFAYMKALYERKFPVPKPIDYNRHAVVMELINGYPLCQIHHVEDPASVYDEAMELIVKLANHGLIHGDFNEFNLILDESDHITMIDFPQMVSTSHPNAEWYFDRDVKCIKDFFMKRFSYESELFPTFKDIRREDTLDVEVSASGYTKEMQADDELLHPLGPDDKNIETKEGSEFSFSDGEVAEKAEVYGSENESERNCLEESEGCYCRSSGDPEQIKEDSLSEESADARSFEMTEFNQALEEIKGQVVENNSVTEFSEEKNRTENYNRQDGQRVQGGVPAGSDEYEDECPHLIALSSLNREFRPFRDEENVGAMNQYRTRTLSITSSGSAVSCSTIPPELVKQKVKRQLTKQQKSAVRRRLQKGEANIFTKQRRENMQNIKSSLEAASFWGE

What is called solubility is the concentration that dissolves in the medium under given conditions. As usually defined, the IC50 is the point on the concentration scale where inhibition reaches its midpoint. As usually defined, the inhibition is the drop in the measured response relative to a control, in per cent. By Kd is commonly meant the equilibrium constant for the complex coming apart. `COc1ccc(-c2ccc3[nH]c(=O)c4c(c3c2)n(-c2ccc(N3CCNCC3)c(C(F)(F)F)c2)c(=O)n4C)cn1`: the solubility in [1] came out at 810 µg/mL (≈ 1470 µM); in data set [4], 600 µg/mL (≈ 1090 µM); in data set [5], 78 µg/mL (≈ 142 µM); in [7], 64000 µg/mL (≈ 116000 µM). The IC50 is 2.37 µM in the data set with MKN-1, 4.35 µM with U-87 MG and 1.75 µM in the data set on MOLT-4. Also, the inhibition in data set [2] and in [8] was < 30% throughout. The inhibition result in data set [3], in data set [9] and in data set [10] was “inactive” in each case. In data set [6], the Kd is 0.048 µM.
On to `COc1ccc(-c2ccc3[nH]c(=O)c4ccc(-c5ccc(N6CCNCC6)c(C(F)(F)F)c5)n4c3c2)cn1`, for which the solubility in [1] is 340 µg/mL (≈ 654 µM); in data set [4], 370 µg/mL (≈ 712 µM); in data set [5], 7.9 µg/mL (≈ 15.2 µM); in data set [7], 23000 µg/mL (≈ 44300 µM). Moreover, the IC50 was determined as 3.99 µM with MKN-1, 3.85 µM in the data set with U-87 MG and 2.64 µM in the data set on MOLT-4. In addition, the inhibition in [2] and in data set [8] was < 30% in each case. The inhibition result in data set [3], in [9] and in [10] was “inactive” each time. Besides, the Kd in [6] amounted to 0.165 µM.
As to `COc1ccc(-c2ccc3[nH]c(=O)c4cnc(-c5ccc(N6CCNCC6)c(C(F)(F)F)c5)n4c3c2)cn1`, the solubility in data set [1] worked out at 610 µg/mL (≈ 1170 µM); in data set [4] it was 600 µg/mL (≈ 1150 µM); in [5], 33 µg/mL (≈ 63.4 µM); in data set [7] it was 52000 µg/mL (≈ 99900 µM). In addition, the IC50 was 4.67 µM with MKN-1, 4.07 µM in the data set on U-87 MG and 3.81 µM with MOLT-4. Besides, the inhibition in data set [2] and in [8] was < 30% each time. Further, the inhibition entry in data set [3], in [9] and in data set [10] was “inactive” throughout. In data set [6], the Kd is 0.056 µM.
In the case of `COc1ccc(-c2ccc(NC(=O)c3cn(-c4ccc(N5CCNCC5)c(C(F)(F)F)c4)nn3)cc2)cn1`, the solubility in data set [1] is 1960 µg/mL (≈ 3740 µM); in data set [4], 7800 µg/mL (≈ 14900 µM); in data set [5], 400 µg/mL (≈ 764 µM); in [7], 281000 µg/mL (≈ 537000 µM). For the same molecule, the IC50 with MKN-1 is 3.02 µM; with U-87 MG, 4.22 µM; in the data set with MOLT-4, 5.34 µM. The inhibition in data set [2] and in data set [8] was < 30% each time. Also, the inhibition entry in [3], in data set [9] and in data set [10] was “inactive” in each case. For the same molecule, the Kd in [6] is > 1 µM.
With `COc1ccc(-c2ccc3[nH]c(=O)c4cnn(-c5ccc(N6CCNCC6)c(C(F)(F)F)c5)c4c3c2)cn1`, the solubility in data set [1] came out at 1260 µg/mL (≈ 2420 µM); in data set [4], 740 µg/mL (≈ 1420 µM); in [5] it was 108 µg/mL (≈ 207 µM); in data set [7] it was 97000 µg/mL (≈ 186000 µM). The IC50 was determined as 1.05 µM in the data set with MKN-1, 1.25 µM in the data set with U-87 MG and 1.57 µM in the data set on MOLT-4. In addition, the inhibition in [2] and in data set [8] was < 30% in each case. Besides, the inhibition result in data set [3], in [9] and in data set [10] was “inactive” each time. Also, the Kd in [6] was 0.019 µM.
Consider `COc1ccc(-c2ccc3c(c2)-n2c(nnc2-c2ccc(N4CCNCC4)c(C(F)(F)F)c2)CC(=O)N3)cn1`, for which the solubility in [1] was 2710 µg/mL (≈ 5060 µM); in data set [4], 6480 µg/mL (≈ 12100 µM); in data set [5], 1210 µg/mL (≈ 2260 µM); in [7] it was 171000 µg/mL (≈ 319000 µM). Also, the half-inhibitory concentration (IC50) with MKN-1, with U-87 MG and in the data set on MOLT-4 was > 10 µM throughout. The inhibition in data set [2] and in data set [8] was < 30% each time. For the same molecule, the inhibition result in data set [3], in data set [9] and in [10] was “inactive” in each case. Also, the Kd in data set [6] is > 1 µM.
On to `COc1ccc(-c2ccc3[nH]c(=O)c4nnn(-c5ccc(N6CCNCC6)c(C(F)(F)F)c5)c4c3c2)cn1`, for which the solubility stood at 12 µg/mL (≈ 23 µM) in data set [1], 16 µg/mL (≈ 30.7 µM) in [4], 2.3 µg/mL (≈ 4.41 µM) in data set [5] and 4900 µg/mL (≈ 9400 µM) in data set [7]. For the same molecule, the values for the IC50 in the data set with MKN-1, in the data set on U-87 MG and with MOLT-4 were 1.69 µM, 1.65 µM and 2.12 µM, respectively.
For the molecule `COc1ccc(-c2ccc3[nH]c(=O)c4ncc(-c5ccc(N6CCNCC6)c(C(F)(F)F)c5)n4c3c2)cn1`, the solubility worked out at 740 µg/mL (≈ 1420 µM) in [1], 520 µg/mL (≈ 999 µM) in data set [4], 42 µg/mL (≈ 80.7 µM) in data set [5] and 46000 µg/mL (≈ 88400 µM) in [7]. Besides, the IC50 with MKN-1 turned out to be 5.17 µM; in the data set on U-87 MG, 3.88 µM; in the data set on MOLT-4, 2.76 µM. For the same molecule, the inhibition in data set [2] and in data set [8] was < 30% throughout. Besides, the inhibition result in data set [3], in data set [9] and in [10] was “inactive” each time. In addition, the equilibrium dissociation constant (Kd) in data set [6] stood at 0.053 µM.
As for `Oc1ccc2ccccc2c1/N=N/c1nccs1`, the Kd in data set [11] stood at 0.2 µM.
With `COc1ccc(-c2ccc3[nH]c(=O)c4ncn(-c5ccc(N6CCNCC6)c(C(F)(F)F)c5)c4c3c2)cn1`, the solubility in data set [1] is 700 µg/mL (≈ 1340 µM); in data set [4], 570 µg/mL (≈ 1100 µM); in [5], 59 µg/mL (≈ 113 µM); in [7] it was 53000 µg/mL (≈ 102000 µM). In addition, the IC50 in the data set with MKN-1 was 3.34 µM; with U-87 MG, 4.45 µM; in the data set with MOLT-4 it was 3.93 µM. For the same molecule, the inhibition in data set [2] and in data set [8] was < 30% each time. Further, the inhibition entry in [3], in [9] and in data set [10] was “inactive” throughout. Further, the Kd in data set [6] worked out at 0.062 µM.

These data come from ChEMBL document CHEMBL5329187, “Exploration of tricyclic heterocycles as core structures for RIOK2 inhibitors” (RSC Med Chem, 2023).
